According to ChEMBL document CHEMBL1629583, “Establishment of in vitro susceptibility testing methodologies and comparative activities of piperacillin in combination with the penem {beta}-lactamase inhibitor BLI-489” (2009):
Values after ≈ are worked out from the molar mass of the structure shown.

Experiments:
Format in all cases: functional
Burkholderia cepacia = experiment: Antimicrobial activity against Burkholderia cepacia clinical isolate after 18 to 22 hrs by broth microdilution method
[1] = tested on: Stenotrophomonas maltophilia; experiment: Antimicrobial activity against Stenotrophomonas maltophilia clinical isolate after 18 to 22 hrs by broth microdilution method
Haemophilus influenzae = experiment: Antimicrobial activity against beta-lactamase-negative Haemophilus influenzae clinical isolate after 18 to 22 hrs by broth microdilution method
[2] = tested on: Haemophilus parainfluenzae; experiment: Antimicrobial activity against Haemophilus parainfluenzae clinical isolate after 18 to 22 hrs by broth microdilution method
[3] = tested on: Staphylococcus haemolyticus; experiment: Antimicrobial activity against Staphylococcus haemolyticus clinical isolate after 18 to 22 hrs by broth microdilution method
[4] = tested on: Enterococcus casseliflavus; experiment: Antimicrobial activity against Enterococcus casseliflavus clinical isolate after 18 to 22 hrs by broth microdilution method
Enterococcus gallinarum [5] = experiment: Antimicrobial activity against Enterococcus gallinarum clinical isolate after 18 to 22 hrs by broth microdilution method
Escherichia coli [6] = experiment: Antimicrobial activity against class A extended spectrum beta-lactamase- and class D OXA- producing Escherichia coli clinical isolate after 18 to 22 hrs by broth microdilution method
Escherichia coli [7] = experiment: Antimicrobial activity against Escherichia coli clinical isolate after 18 to 22 hrs by broth microdilution method
Enterobacter cloacae = experiment: Antimicrobial activity against AmpC beta-lactamase-producing Enterobacter cloacae clinical isolate after 18 to 22 hrs by broth microdilution method
Serratia marcescens = experiment: Antimicrobial activity against AmpC beta-lactamase-producing Serratia marcescens clinical isolate after 18 to 22 hrs by broth microdilution method
Proteus vulgaris = experiment: Antimicrobial activity against Proteus vulgaris clinical isolate after 18 to 22 hrs by broth microdilution method
Providencia rettgeri = experiment: Antimicrobial activity against Providencia rettgeri clinical isolate after 18 to 22 hrs by broth microdilution method
[8] = tested on: Acinetobacter calcoaceticus; experiment: Antimicrobial activity against Acinetobacter calcoaceticus clinical isolate after 18 to 22 hrs by broth microdilution method
[9] = tested on: Haemophilus parainfluenzae; experiment: Antimicrobial activity against Haemophilus parainfluenzae clinical isolate after 18 to 22 hrs by broth microdilution method in presence of beta-lactamase inhibitor Tazobactam
Method in brief: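 […] was used for CLSI broth microdilution with piperacillin-tazobactam. Inoculum was 10^5 CFU/ml, incubated 18 to 22 h at 35°C in ambient air. MIC was the lowest concentration with no growth visible to the unaided eye.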

Streptococcus pneumoniae [10] = experiment: Antimicrobial activity against penicillin-intermediate Streptococcus pneumoniae clinical isolate after 18 to 22 hrs by broth microdilution method in presence of beta-lactamase inhibitor BLI-489
Method in brief: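 Streptococci were tested by CLSI broth microdilution in Mueller-Hinton II broth plus 5% lysed horse blood. Piperacillin was serially diluted with BLI-489 fixed at a constant 4 μg/ml. Inoculum was 10^5 CFU/ml, with 18 to 22 h at 35°C in ambient air. MIC was the lowest concentration completely inhibiting growth by eye.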

Streptococcus pneumoniae [11] = experiment: Antimicrobial activity against penicillin-resistant Streptococcus pneumoniae clinical isolate after 18 to 22 hrs by broth microdilution method in presence of beta-lactamase inhibitor BLI-489
Method in brief: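 CLSI broth microdilution in Mueller-Hinton II broth with 5% lysed horse blood. Antibiotic in serial dilution with the β-lactamase inhibitor held at a constant 4 μg/ml. Inoculum 10^5 CFU/ml. Incubated 18 to 22 h at 35°C in ambient air. MIC is the lowest concentration with no growth visible to the eye.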

Bacteroides fragilis = experiment: Antimicrobial activity against Bacteroides fragilis clinical isolate after 18 to 22 hrs by broth microdilution method in presence of beta-lactamase inhibitor Tazobactam
[12] = tested on: Peptostreptococcus anaerobius; experiment: Antimicrobial activity against Peptostreptococcus anaerobius clinical isolate after 18 to 22 hrs by broth microdilution method
Enterococcus durans = experiment: Antimicrobial activity against Enterococcus durans clinical isolate after 18 to 22 hrs by broth microdilution method in presence of beta-lactamase inhibitor BLI-489
Method in brief: (§1)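 CLSI broth microdilution in Mueller-Hinton II broth. Piperacillin serial dilutions were combined with BLI-489 held constant at 4 μg/ml. Inoculum was 10^5 CFU/ml. Plates were incubated 18 to 22 h at 35°C in ambient air. MIC was the lowest concentration completely inhibiting growth seen by the unaided eye. Piperacillin-tazobactam interpretive criteria were applied.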

Enterococcus gallinarum [13] = experiment: Antimicrobial activity against Enterococcus gallinarum clinical isolate after 18 to 22 hrs by broth microdilution method in presence of beta-lactamase inhibitor BLI-489
Method in brief: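 CLSI broth microdilution in Mueller-Hinton II broth. Serial dilutions of piperacillin were tested with BLI-489 held at a constant 4 μg/ml. Inoculum was 10^5 CFU/ml. Plates were incubated 18 to 22 h at 35°C in ambient air. MIC was the lowest concentration giving complete growth inhibition by unaided eye.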

Streptococcus pyogenes = experiment: Antimicrobial activity against Streptococcus pyogenes clinical isolate after 18 to 22 hrs by broth microdilution method in presence of beta-lactamase inhibitor Tazobactam
Method in brief: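 Streptococcal isolates were tested with piperacillin-tazobactam by CLSI broth microdilution in Mueller-Hinton II broth supplemented with 5% lysed horse blood. Inoculum was 10^5 CFU/ml, incubated 18 to 22 h at 35°C in ambient air. Visual endpoint: lowest concentration with complete inhibition.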

Citrobacter freundii = experiment: Antimicrobial activity against AmpC beta-lactamase-producing Citrobacter freundii clinical isolate after 18 to 22 hrs by broth microdilution method in presence of beta-lactamase inhibitor Tazobactam
Method in brief: (§2)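 Piperacillin-tazobactam was tested on recent clinical isolates by CLSI broth microdilution in Mueller-Hinton II broth, with tazobactam at constant 4 μg/ml. Wells held 10^5 CFU/ml and were incubated 18 to 22 h at 35°C in ambient air. MIC was the lowest concentration with no growth visible to the unaided eye.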

Klebsiella pneumoniae = experiment: Antimicrobial activity against AmpC- producing Klebsiella pneumoniae clinical isolate after 18 to 22 hrs by broth microdilution method in presence of beta-lactamase inhibitor BLI-489; method in brief: as §1
Acinetobacter junii = experiment: Antimicrobial activity against Acinetobacter junii clinical isolate after 18 to 22 hrs by broth microdilution method in presence of beta-lactamase inhibitor Tazobactam; method in brief: as §2
Acinetobacter lwoffii = experiment: Antimicrobial activity against Acinetobacter lwoffii clinical isolate after 18 to 22 hrs by broth microdilution method in presence of beta-lactamase inhibitor Tazobactam; method in brief: as §2

## C[C@H]1COc2c(N3CCN(C)CC3)c(F)cc3c(=O)c(C(=O)O)cn1c23.C[C@H]1COc2c(N3CCN(C)CC3)c(F)cc3c(=O)c(C(=O)O)cn1c23.O [LEVOFLOXACIN]
Burkholderia cepacia
  MIC50: 2 µg/mL
  MIC90: 4 µg/mL
[1]
  MIC50: 1 µg/mL
  MIC90: 4 µg/mL
Haemophilus influenzae
  MIC: ≤ 0.015 µg/mL
  MIC50: ≤ 0.015 µg/mL
  MIC90: ≤ 0.015 µg/mL
[2]
  MIC: ≤ 0.015 µg/mL
  MIC50: ≤ 0.015 µg/mL
  MIC90: 0.06 µg/mL
[3]
  MIC50: 8 µg/mL
  MIC90: 16 µg/mL
[4]
  MIC50: 1 µg/mL
  MIC90: 8 µg/mL
Enterococcus gallinarum [5]
  MIC50: 1 µg/mL
  MIC90: 8 µg/mL
Escherichia coli [6]
  MIC50: 16 µg/mL
  MIC90: > 16 µg/mL
Escherichia coli [7]
  MIC50: 0.03 µg/mL
  MIC90: 8 µg/mL
Enterobacter cloacae
  MIC50: 0.12 µg/mL
  MIC90: 8 µg/mL
Serratia marcescens
  MIC50: 0.12 µg/mL
  MIC90: 8 µg/mL
Proteus vulgaris
  MIC: 0.03 µg/mL
  MIC50: 0.03 µg/mL
  MIC90: 0.12 µg/mL
Providencia rettgeri
  MIC50: 1 µg/mL
  MIC90: 16 µg/mL
[8]
  MIC50: 8 µg/mL
  MIC90: 16 µg/mL

## CCN1CCN(C(=O)N[C@@H](C(=O)N[C@@H]2C(=O)N3[C@@H]2SC(C)(C)[C@@H]3C(=O)O)c2ccccc2)C(=O)C1=O [PIPERACILLIN]
Burkholderia cepacia
  MIC50: 32 µg/mL (≈ 61.8 µM)
  MIC90: 128 µg/mL (≈ 247 µM)
[1]
  MIC: > 128 µg/mL
  MIC50: > 128 µg/mL
  MIC90: > 128 µg/mL
Haemophilus influenzae
  MIC50: 0.015 µg/mL (≈ 0.029 µM)
  MIC90: 0.03 µg/mL (≈ 0.058 µM)
[2]
  MIC50: 0.06 µg/mL (≈ 0.116 µM)
  MIC90: 0.5 µg/mL (≈ 0.966 µM)
[9]
  MIC50: 0.06 µg/mL
  MIC90: 0.25 µg/mL
[3]
  MIC50: > 128 µg/mL
  MIC90: > 128 µg/mL
Streptococcus pneumoniae [10]
  MIC50: 0.25 µg/mL
  MIC90: 1 µg/mL
Streptococcus pneumoniae [11]
  MIC50: 2 µg/mL
  MIC90: 4 µg/mL
Bacteroides fragilis
  MIC50: 0.06 µg/mL
  MIC90: 0.25 µg/mL
[12]
  MIC50: 0.06 µg/mL (≈ 0.116 µM)
  MIC90: 0.06 µg/mL (≈ 0.116 µM)
[4]
  MIC50: 4 µg/mL (≈ 7.73 µM)
  MIC90: 16 µg/mL (≈ 30.9 µM)
Enterococcus durans
  MIC50: 2 µg/mL
  MIC90: 8 µg/mL
Enterococcus gallinarum [5]
  MIC50: 4 µg/mL (≈ 7.73 µM)
  MIC90: 16 µg/mL (≈ 30.9 µM)
Enterococcus gallinarum [13]
  MIC50: 2 µg/mL
  MIC90: 8 µg/mL
Streptococcus pyogenes
  MIC50: 0.03 µg/mL
  MIC90: 0.06 µg/mL
Escherichia coli [6]
  MIC: > 128 µg/mL
  MIC50: > 128 µg/mL
  MIC90: > 128 µg/mL
Escherichia coli [7]
  MIC50: 2 µg/mL (≈ 3.86 µM)
  MIC90: > 128 µg/mL
Enterobacter cloacae
  MIC50: > 128 µg/mL
  MIC90: > 128 µg/mL
Serratia marcescens
  MIC50: > 128 µg/mL
  MIC90: > 128 µg/mL
Citrobacter freundii
  MIC50: 8 µg/mL
  MIC90: > 128 µg/mL
Klebsiella pneumoniae
  MIC50: 16 µg/mL
  MIC90: > 128 µg/mL
Proteus vulgaris
  MIC50: 64 µg/mL (≈ 124 µM)
  MIC90: > 128 µg/mL
Providencia rettgeri
  MIC50: 2 µg/mL (≈ 3.86 µM)
[8]
  MIC50: > 128 µg/mL
  MIC90: > 128 µg/mL
Acinetobacter junii
  MIC50: ≤ 0.12 µg/mL
  MIC90: 32 µg/mL
Acinetobacter lwoffii
  MIC50: ≤ 0.12 µg/mL
  MIC90: 32 µg/mL
